Cardiac RTF inh – cardiac RTF calcium sensitivity inhibitors, primary screen, biochemical, IANBD-TnC fluorescence, EC70 calcium; Troponin I, cardiac muscle (Homo sapiens) + Troponin T, cardiac muscle (Homo sapiens) + …; IANBD-labeled cardiac RTF, Ca2+ fluorescence; inhibition, % at 7.15 µM; hit rate 0.12% among 340,000;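 active = inhibition above the mean inhibition of all tested compounds plus 3 SD, cut at about 17% in these data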;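 note: assay run at fixed EC70 calcium of 1.6 mM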
Tn7 DDE FP – inhibitors of Tn7 peptide binding to fibrin DD(E), primary screen, biochemical, fluorescence polarization, human fibrin, Tn7 probe | hit rate 0.13% among 370,000 | inhibition, % at 8.3 µM | Fibrinogen beta chain (Homo sapiens), P02675 | FP displacement of FITC-Tn7 peptide from fibrin DD(E); 0% = median of compound wells per plate | AID 720508, 2013;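 active = inhibition above the mean of compounds falling within the control limits plus 3 SD of them, cut at about 14% in these data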;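 note: 0% = plate median of compound wells and 100% = 10 µM Aha-Tn7 peptide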
Target sequence (P02675 whole entry, looked up): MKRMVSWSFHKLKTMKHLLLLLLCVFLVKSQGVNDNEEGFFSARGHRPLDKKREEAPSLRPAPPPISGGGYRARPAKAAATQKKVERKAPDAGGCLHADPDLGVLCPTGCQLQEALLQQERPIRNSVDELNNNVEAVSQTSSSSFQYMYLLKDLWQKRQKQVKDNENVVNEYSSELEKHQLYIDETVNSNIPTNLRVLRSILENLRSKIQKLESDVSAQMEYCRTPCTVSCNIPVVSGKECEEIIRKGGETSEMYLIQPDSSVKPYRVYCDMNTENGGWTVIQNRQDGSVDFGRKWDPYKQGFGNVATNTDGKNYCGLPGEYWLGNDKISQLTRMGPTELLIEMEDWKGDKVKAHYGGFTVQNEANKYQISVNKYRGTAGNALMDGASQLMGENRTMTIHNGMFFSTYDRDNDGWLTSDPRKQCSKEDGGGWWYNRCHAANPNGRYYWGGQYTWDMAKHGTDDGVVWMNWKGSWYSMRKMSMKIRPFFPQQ
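System: human fibrin DD(E); quantity: Fibrin-DD(E) at 2 µM final; also added: fluorescent Tn7 probe at 0.1 µM; compound dosing: single nominal test concentration of 8.3 µM per compound; schedule: 10 min preincubation, 3 h with tracer, room temperature; detection: fluorescence polarization of the labelled Tn7 tracer; repeats: one replicate per compound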
CRFBP-R2 block – antagonists of CRF-BP/CRF-R2 complex, primary screen, cell-based, HEK293, calcium dye fluorescence, uHTS; CRF-induced calcium fluorescence; hit rate 0.59% among 350,000; inhibition, % at 11.8 µM;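 active = inhibition of the ligand-induced calcium signal above about 50% at the single tested concentration, limit read from the data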
RTF Ca sens act – cardiac RTF calcium sensitivity activators, primary screen, biochemical, IANBD-TnC fluorescence, EC20 calcium. Troponin I, cardiac muscle (Homo sapiens) + Troponin T, cardiac muscle (Homo sapiens) + …. IANBD-labeled TnC RTF fluorescence at EC20 calcium; 0% EC20 calcium, 100% full calcium. activation, % at 7.2 µM. hit rate 0.24% among 340,000. AID 493008, 2010;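 active = activation above the mean over all tested compounds plus 3 SD, cut at about 30% in these data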;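 note: rise in fluorescence read as greater calcium sensitivity of cardiac thin filaments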
CRFBP-R2 agonist – agonists of CRF-BP/CRF-R2 complex, primary screen, cell-based, HEK293, calcium dye fluorescence, uHTS; AID 588473, 2011; CRF-binding protein / CRF receptor 2 complex (human); activation, % at 13.2 µM; calcium dye fluorescence (FLIPR); percent of saturating CRF peptide response; hit rate 0.46% among 350,000;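 active = activation of at least 50%, plus an integration ratio under a set limit after plate pattern correction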;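 note: plate controls were neutral control wells without compound for no effect and CRF at EC100 for full effect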
DDE Tn6 FP inh – inhibitors of Tn6 peptide binding to fibrin DD(E), primary screen, biochemical, fluorescence polarization, human fibrin, Tn6 probe. hit rate 0.21% among 370,000. inhibition, % at 8.3 µM. Fibrinogen beta chain (Homo sapiens), P02675. Fibrin DD(E) TRITC-Tn6 fluorescence polarization displacement;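 active = inhibition above a per-campaign cutoff: mean of compounds within control limits plus 3 SD, cut at about 15% in these data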;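 note: 0% = median of all compound wells on the plate and 100% = blocking peptide control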
RTF inh confirm – cardiac RTF calcium sensitivity inhibitors, confirmation, biochemical, fluorescence readout. hit rate 8% among 360. shares compounds with Cardiac RTF inh. inhibition, % at 7.15 µM. reconstituted cardiac thin filaments; in the data active = inhibition above about 18%
Starred values were filed as active, the others as inactive; . = no result shown; ! = a repeat was not active. In the library only some 1.4% were active in any assay of this set; here they are far more common.

SMILES	Cardiac RTF inh	Tn7 DDE FP	CRFBP-R2 block	RTF Ca sens act	CRFBP-R2 agonist	DDE Tn6 FP inh	RTF inh confirm
Cc1ccccc1C(=O)N/N=C1/SCC(=O)N1Cc1ccccc1	18*	0	5	3	0	2	2
Nc1ncnc2oc(-c3ccco3)c(-c3ccco3)c12	58*	-4	-58	-24	3	-2	9
O=C(c1ccccc1I)N1CCC(Oc2cccnc2)CC1	.	3	.	.	.	3	.
CCOC(=O)C1=C(C)Nc2ccccc2N/C1=N\S(=O)(=O)c1ccc(Cl)cc1	0	-11	12	-7	2	-3	.
O=C1CCC[C@H]2C[C@H](NCc3ccc(F)cc3F)CC[C@]23CCCN13	.	1	.	.	.	-2	.
CC(Sc1nc(=O)cc(N)n1CCc1ccccc1)C(=O)NCc1ccccc1 (stereo not given)	19*	6	0	-3	-1	4	-1
COc1cc(-c2nnc(SCc3cc(=O)oc4cc(O)c(O)cc34)o2)cc(OC)c1OC	30*	-3	5	-31	-1	-5	17*
Cc1ccc([C@@H]2CC=C(C(=O)O)[C@H](c3ccc(C(C)(C)C)cc3)N2S(=O)(=O)c2ccc(C)cc2)cc1	-7	5	25	-7	10	-4	.
COc1ccc(/C=C/C(=O)Nc2ccccc2C(N)=O)cc1S(=O)(=O)N1CCOCC1	7	6	-2	-3	-1	9	.
COc1ccc(OC)c(-n2c(SCC(=O)N3CCc4ccccc43)nc3c(c2=O)SCC3)c1	40*	.	22	1	1	.	-3
CC1(C(=O)Nc2cccc3ncccc23)CCN1C(=O)Cc1ccc(-c2ccccc2)cc1 (stereo not given)	.	-6	.	.	.	-2	.
C[C@H]1[C@@H](NC(=O)c2ccc(C(C)(C)C)cc2)CC[C@@]23CCCN2C(=O)CCC[C@@H]13	.	-2	.	.	.	0	.
Oc1cccc2ccc[n+](CC(O)Cn3c4ccccc4c4ccccc43)c12 (stereo not given)	19*	8	6	5	-3	2	-1
CCSc1cc(N2CCCC2)nc(-c2cccc(C)c2)n1	18*	6	-10	3	-1	0	0
Cc1c(Cl)cccc1NS(=O)(=O)c1ccc2c(c1)C1C=CCC1C(c1ccc(C(=O)O)cc1)N2 (stereo not given)	31*	.	-11	-33	4	.	-14
c1cnc2c(c1)ccc1cccnc12	18*!	4	2	0	-1	-4	-7
Cc1cc(C)n(Cc2ccc(C(=O)N/N=C/c3ccc(-c4ccc([N+](=O)[O-])cc4)o3)o2)n1	29*	-1	-9	-25	5	-3	6
S=c1[nH]nc(-c2ccco2)n1/N=C/C=C/c1ccco1	18*	5	-9	-12	-5	7	-9
CCCCN(C)CCC(=O)Nc1ccc(F)c(F)c1	17*	6	-16	-3	2	3	1
Cc1cccc(NC(=O)CCSc2ccccn2)c1	18*	1	3	-1	1	3	0
COc1ccc(C2=NOC(C(=O)NCCCn3ccnc3)C2)cc1 (stereo not given)	18*	3	-12	1	0	7	-6
CCc1nnc(NC(=O)OCc2ccccc2)s1	17*	-9	-17	2	-1	-1	-1
O=C(N[C@H](C(=O)N1CCC[C@H]1C(=O)NCCc1ccccc1Cl)c1ccccc1)C1CC1	.	5	.	.	.	0	.
c1ccc2c(c1)ccc1ncccc12	18*	-6	-1	-5	-1	1	-4
CC1CC(C#N)N(N(C)C)C1=C(C#N)C#N (stereo not given)	-18	0	4	1	-1	4	.
SMILES	Cardiac RTF inh	Tn7 DDE FP	CRFBP-R2 block	RTF Ca sens act	CRFBP-R2 agonist	DDE Tn6 FP inh	RTF inh confirm
Cc1cc(/C=C2\C(=N)N3N=C(C(C)C)SC3=NC2=O)c(C)n1-c1ccccc1	-6	-12	-63	3	9	2	.
COc1ccc(C=NNC(=O)Cc2cc(=O)[nH][nH]2)c(OC)c1	.	10	.	.	.	-6	.
CC(C(=O)NC1CCCC1)n1c(-c2ccccn2)nc2ccccc21 (stereo not given)	.	2	.	.	.	-1	.
CSc1ncc(Cl)c(C(=O)Nc2ccc(NC(C)=O)cc2)n1	-3	2	6	-4	0	3	.
N=C(N)c1ccc(N=Nc2c(O)ccc3c2[nH]c2ccccc23)cc1	26*	6	-10	-24	-8	-15	30*
CCCN(CCC)C(=O)c1ccc2c(=O)n(Cc3ccco3)c(=S)[nH]c2c1	-3	0	-19	9	1	5	.
COc1cc(/C=C2\SC(=S)N(C(C(=O)O)c3ccccc3)C2=O)cc(OC)c1OC (stereo not given)	28*	2	0	11	2	-3	-4
N#Cc1nc(COc2ccc(F)cc2)oc1N1CCCCC1	24*	2	-6	-1	0	2	-2
O=C(COc1ccccc1)N1CCN(C(=O)c2ccc([N+](=O)[O-])cc2)CC1	2	-5	11	-1	0	3	.
CCC(=O)OC1(C)C(=O)C2=COC(c3ccc(OC)cc3)=CC2=C(Br)C1=O (stereo not given)	17*	4	-3	-13	8	6	-2
COP(=O)(O)C[C@@H]1CCc2cc(C)cc([C@H](CC(C)C)NC(=O)OCc3ccccc3)c2O1	.	0	.	.	.	-2	.
C#CCNC(=O)C[C@@H]1C(=O)N(CC=C)/C2=C/CCCCC[C@]21C(=O)OCC	.	-3	.	.	.	1	.
CC(C)(CNS(C)(=O)=O)SCc1ccc(Cl)cc1	17*	-1	7	2	-2	1	-5
CN(C)CCCN1C(=O)c2cccc3c(Br)ccc(c23)C1=O	-18	-3	-20	15	5	-7	.
Cc1ccccc1N1CCN(C2=NC(=O)/C(=C\c3cccs3)S2)CC1	19*	-2	-27	0	3	-7	0

From PubChem
